SIAE primary = human SIAE inhibitors, primary screen, biochemical, fluorescence polarization, FP-Rh probe, 1536-well HTS | Sialate O-acetylesterase (Homo sapiens), Q9HAT2 | SIAE FP-Rh probe binding | inhibition, % at 9.66 µM | actives 0.69% (n = 370,000) | AID 1053197, 2014;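 active means inhibition above a cutoff: mean of compounds within the control limits plus 3 SD of those, cut at about 17% in these data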;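 further: 0% = plate median of compound wells and 100% = probe without SIAE protein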
Target sequence (Q9HAT2 whole entry, looked up): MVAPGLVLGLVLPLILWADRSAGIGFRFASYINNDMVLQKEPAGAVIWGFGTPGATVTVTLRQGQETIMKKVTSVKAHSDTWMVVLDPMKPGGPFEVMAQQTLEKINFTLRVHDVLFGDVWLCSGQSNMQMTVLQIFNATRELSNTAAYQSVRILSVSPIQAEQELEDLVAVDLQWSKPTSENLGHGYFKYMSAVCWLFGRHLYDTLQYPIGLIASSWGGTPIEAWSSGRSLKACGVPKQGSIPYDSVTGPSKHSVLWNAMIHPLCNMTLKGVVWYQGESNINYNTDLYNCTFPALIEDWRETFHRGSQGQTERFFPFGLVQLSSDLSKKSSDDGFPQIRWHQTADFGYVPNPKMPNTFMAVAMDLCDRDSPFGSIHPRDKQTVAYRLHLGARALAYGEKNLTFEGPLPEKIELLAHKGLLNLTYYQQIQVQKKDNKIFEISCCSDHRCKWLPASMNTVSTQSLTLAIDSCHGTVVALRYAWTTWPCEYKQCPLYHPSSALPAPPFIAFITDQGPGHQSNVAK
ABHD4 inh = ABHD4 inhibitors, primary screen, biochemical, fluorescence polarization, mouse; (Lyso)-N-acylphosphatidylethanolamine lipase (Mus musculus), Q8VD66; purified mABHD4, FP-Rh probe fluorescence polarization; inhibition, % at 8.92 µM; actives 0.54% (n = 370,000);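 active means inhibition exceeding the mean over every tested compound plus 3 SD, cut at about 30% in these data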;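 further: 0% = plate median of compound wells and 100% = S159A mutant with DMSO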
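Assay system: Wild-type mouse ABHD4 protein | Medium: HEPES pH 7.0 buffer, 150 mM NaCl, 0.01% Pluronic F-127 | Incubation: Enzyme–compound pre-incubation 45 min, then probe 60 min, both 25 °C | Technique: Fluorescence polarization with parallel and perpendicular emission, 525/598 nm | Evaluation: % inhibition of FP-Rh probe binding versus controls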
PRMT1 inh = PRMT1 methyltransferase inhibitors, primary screen, biochemical, fluorescence polarization. inhibition, % at 2.79 µM. Protein arginine N-methyltransferase 1 (Homo sapiens), Q99873. recombinant PRMT1, activity-based probe fluorescence polarization. actives 1.3% (n = 370,000);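 active means inhibition above about 21% made by adding two undisclosed values, limit read from the data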
rCAG binder = binders of r(CAG) RNA repeats, primary screen, biochemical, fluorescence | r(CAG) RNA repeat, TO-PRO-1 dye displacement fluorescence | inhibition, % at 3 µM | actives 1.3% (n = 370,000) | AID 651821, 2012;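 active means inhibition above the plate cutoff, the mean of all test compounds on that plate plus 3 SD, cut at about 35% in these data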;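 further: 0% = DMSO alone and 100% = 100 µM mitoxantrone as full dye displacement; higher means more dye released from RNA so lower well fluorescence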
TCR CD3 inh = inhibitors of human TCR-CD3 interaction, primary screen, biochemical, fluorescence, TAMRA-labeled TCR probe. T-cell receptor (TCR). inhibition, % at 9.4 µM. actives 0.37% (n = 360,000); in the data active means inhibition above about 19%;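 further: recombinant mutant TCR 2C K166C tagged with TAMRA read by polarization; 0% = receptor in buffer alone and 100% = receptor with positive control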
PRMT1 confirm = PRMT1 methyltransferase inhibitors, confirmation, biochemical, fluorescence polarization, triplicate; actives 42% (n = 3,300); AID 687036, 2013; recombinant His-PRMT1, activity-based probe fluorescence polarization; inhibition, % at 2.79 µM; shares compounds with PRMT1 inh;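 active means mean inhibition across replicates above the hit cutoff derived for the earlier primary screen, cut at about 22% in these data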
* = called active by the depositor. Shown are actives, neighbours in structure and some others; about 3.3% of the full set was active somewhere.

What do the screens show for `CNC(=O)COC(=O)C1CCN(S(=O)(=O)c2ccc3c(c2)OCCO3)CC1`?
SIAE primary: 0; ABHD4 inh: 1; PRMT1 inh: 0; rCAG binder: 1; TCR CD3 inh: -10

How did O=C1CC(N2CCC(c3nc4ccccc4[nH]3)CC2)C(=O)N1c1ccccc1F (stereo unspecified) do in these assays?
SIAE primary: 10; ABHD4 inh: 0; PRMT1 inh: 32*; rCAG binder: -2; TCR CD3 inh: 2; PRMT1 confirm: 3

What do the screens show for `O=C(CC1Sc2ncnn2C1=O)Nc1ccccc1` (stereo unspecified)?
SIAE primary: 11; ABHD4 inh: -4; PRMT1 inh: 77*; rCAG binder: 3; TCR CD3 inh: 4; PRMT1 confirm: 74*

How did O=C(Cn1sc2ccccc2c1=O)Nc1ccc(Cl)cc1 do in these assays?
SIAE primary: 5; ABHD4 inh: 11; PRMT1 inh: 90*; rCAG binder: 5; TCR CD3 inh: -5; PRMT1 confirm: 90*

What do the screens show for `CC(=O)Nc1ncc2c(n1)CC(c1ccco1)CC2=O` (stereo unspecified)?
SIAE primary: 3; ABHD4 inh: 3; PRMT1 inh: 0; rCAG binder: 0; TCR CD3 inh: 5

Results for Cc1ccc(/C=N/N2CCN(Cc3cccc4ccccc34)CC2)o1 ?
SIAE primary: -2; ABHD4 inh: 14; PRMT1 inh: 26*; rCAG binder: 0; TCR CD3 inh: 0; PRMT1 confirm: -1

Results for COC(=O)[C@H](CC(C)C)N(CCCc1cn(Cc2ccc(C)cc2)nn1)S(=O)(=O)c1ccc(F)cc1Br ?
SIAE primary: -4; ABHD4 inh: 0; PRMT1 inh: -1; rCAG binder: -1

What do the screens show for `Cc1ccc(CNC(=O)c2ccc3c(=O)n(CC4CCCO4)c(=S)[nH]c3c2)cc1` (stereo unspecified)?
SIAE primary: 5; ABHD4 inh: -3; PRMT1 inh: 0; rCAG binder: 0; TCR CD3 inh: 6

How did Cc1cc(C)n2nc(N)c(N=Nc3cccc(Cl)c3)c2n1 do in these assays?
SIAE primary: -6; ABHD4 inh: -3; PRMT1 inh: 58*; rCAG binder: 10; TCR CD3 inh: -4; PRMT1 confirm: 0

How did COC(=O)[C@]12C[C@H](CC(=O)NCc3cccs3)C(=O)N(CCc3ccc(OC)c(OC)c3)C1=C[C@H](COCc1ccccc1)O[C@@H]2C do in these assays?
SIAE primary: -5; ABHD4 inh: 3; PRMT1 inh: -4; rCAG binder: 2

What do the screens show for `Cc1ccc(-c2nc3cnccn3c2Nc2ccccc2)o1`?
SIAE primary: 6; ABHD4 inh: 12; PRMT1 inh: 67*; rCAG binder: 9; TCR CD3 inh: 6; PRMT1 confirm: 9

What do the screens show for `S=C(Nc1ccccc1Cl)NC1CCN(Cc2ccccc2)CC1`?
SIAE primary: 9; ABHD4 inh: -3; PRMT1 inh: 25*; rCAG binder: -5; TCR CD3 inh: 4; PRMT1 confirm: 11

How did COc1ccc(CN2C(=O)c3cccnc3C2=O)cc1S(=O)(=O)NCc1ccc(C)o1 do in these assays?
SIAE primary: 6; ABHD4 inh: 0; PRMT1 inh: 41*; rCAG binder: -1; TCR CD3 inh: -4; PRMT1 confirm: -1

How did CCOC(=O)CC(=O)CSc1nccc(-c2cccnc2)n1 do in these assays?
SIAE primary: 0; ABHD4 inh: 5; PRMT1 inh: 38*; rCAG binder: 5; TCR CD3 inh: -5; PRMT1 confirm: 8

Results for Cc1cc(C)nc(SCNC(=O)c2ccccc2)n1 ?
SIAE primary: 8; ABHD4 inh: -6; PRMT1 inh: 34*; rCAG binder: -4; TCR CD3 inh: -6; PRMT1 confirm: -2

Results for CC(C)C(=O)Nc1nc2cc3c(cc2s1)OCO3 ?
SIAE primary: 13; ABHD4 inh: -1; PRMT1 inh: -2; rCAG binder: 2; TCR CD3 inh: 2

What do the screens show for `CC(=O)Nc1ccc(SCCN2CC[C@@H](C(C)(C)C)CCC2=O)cc1`?
SIAE primary: 2; ABHD4 inh: 0; PRMT1 inh: 41*; rCAG binder: -2; TCR CD3 inh: 3; PRMT1 confirm: 43*

What do the screens show for `Cc1ccc(C2/C(=C(/O)c3ccc(Br)cc3)C(=O)C(=O)N2Cc2ccco2)o1` (stereo unspecified)?
SIAE primary: 7; ABHD4 inh: 28; PRMT1 inh: 35*; rCAG binder: 19; TCR CD3 inh: 0; PRMT1 confirm: 10

Results for COc1ccc(/C=N/Nc2ccc(C(F)(F)F)cc2[N+](=O)[O-])cc1O ?
SIAE primary: -9; ABHD4 inh: 6; PRMT1 inh: -3; rCAG binder: 7; TCR CD3 inh: 6

How did Cc1ccc(S(=O)(=O)Nc2cccc3cccnc23)cc1 do in these assays?
SIAE primary: -1; ABHD4 inh: -2; PRMT1 inh: -1; rCAG binder: -3; TCR CD3 inh: 0

How did Clc1ccc(-c2nc3cnccn3c2Nc2ccc3c(c2)OCO3)cc1 do in these assays?
SIAE primary: 15; ABHD4 inh: 14; PRMT1 inh: 11; rCAG binder: 3; TCR CD3 inh: 2

How did O=C(NC(=S)NC(=O)c1ccccc1F)c1ccccc1F do in these assays?
SIAE primary: -5; ABHD4 inh: -2; PRMT1 inh: 28*; rCAG binder: 0; TCR CD3 inh: -6; PRMT1 confirm: 2

How did Cc1noc(NS(=O)(=O)c2ccc(NC(=O)C(Cl)(Cl)Cl)cc2)c1C do in these assays?
SIAE primary: -5; ABHD4 inh: -14; PRMT1 inh: 6; rCAG binder: -141; TCR CD3 inh: -12

How did COc1cc(OC)cc(-c2nc(-c3ccccc3OC)no2)c1 do in these assays?
SIAE primary: 2; ABHD4 inh: 2; PRMT1 inh: 0; rCAG binder: 0; TCR CD3 inh: -4

What do the screens show for `Cc1cccc(Cn2c(C(=O)OC(C)C)cc3c2ccn3C)c1`?
SIAE primary: 2; ABHD4 inh: 15; PRMT1 inh: 36*; rCAG binder: 8; TCR CD3 inh: 5; PRMT1 confirm: 3

What do the screens show for `O=C(CC1SC2=NCCN2C1=O)Nc1ccccc1` (stereo unspecified)?
SIAE primary: -7; ABHD4 inh: 3; PRMT1 inh: -1; rCAG binder: 3; TCR CD3 inh: 7
